Test results published in ChEMBL document CHEMBL1145471, “Small molecule regulators of autophagy identified by an image-based high-throughput screen” (Proc Natl Acad Sci U S A, 2007).
Calls of active or inactive are those of the source. No cut-off for these calls is given here.

Assays:
H4 [1] = assay: Increase in light chain 3-GFP+ autophagosome vesicle number per cell in human H4 cells at 6.6 uM after 24 hrs by high throughput fluorescence microscopy relative to control; assay type: functional
Method in brief: (§1)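 H4 cells stably expressing LC3-GFP were grown in DMEM with 10% FBS and 2 mM L-glutamine at 37°C, 5% CO2. They were exposed to each compound for 24 h, with DMSO as negative and rapamycin as positive control. Cells were then fixed in 4% paraformaldehyde and stained with 3 μg/ml DAPI. High-throughput fluorescence imaging scored LC3-GFP spot number, size and intensity, expressed relative to DMSO. Mean ± SD of triplicates; experiments repeated three times.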

H4 [2] = assay: Increase in light chain 3-GFP+ autophagosome vesicle area per cell in human H4 cells at 6.6 uM after 24 hrs by high throughput fluorescence microscopy relative to control; assay type: functional
Method in brief: (§2)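 H4 cells stably expressing LC3-GFP, seeded in 96-well plates and exposed to compound for 24 h; screening concentrations were 3–12 μM, with rapamycin 0.22 μM and bafilomycin A1 0.40 μM. Cells fixed in 4% paraformaldehyde and stained with 3 μg/ml DAPI. Number, size and intensity of LC3-GFP spots measured by high-throughput fluorescence microscopy and expressed as percent of DMSO-treated wells. Rapamycin was the positive control. Triplicate wells, mean ± SD; experiments repeated three times.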

H4 [3] = assay: Increase in light chain 3-GFP+ autophagosome vesicle intensity per cell in human H4 cells at 6.6 uM after 24 hrs by high throughput fluorescence microscopy relative to control; assay type: functional; method in brief: as §1
H4 [4] = assay: Effect on FYVE-RFP+ vesicle intensity per cell in human H4 cells after 2 hrs relative to control; assay type: functional; design: concentration or dose not given beside the values
Method in brief: (§3)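 H4 cells stably expressing FYVE-RFP (H4-FYVE), grown in DMEM with 10% FBS, penicillin/streptomycin and 2 mM L-glutamine at 37°C, 5% CO2, seeded in 96-well plates and exposed to compound. Fixed in 4% paraformaldehyde, nuclei stained with 3 μg/ml DAPI, FYVE-RFP+ vesicles quantified by high-throughput fluorescence microscopy against DMSO control. Triplicate wells, mean ± SD.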

H4 [5] = assay: Effect on FYVE-RFP+ vesicle intensity per cell in human H4 cells after 4 hrs relative to control; assay type: functional; design: concentration or dose not given beside the values; method in brief: as §3
H4 [6] = assay: Effect on FYVE-RFP+ vesicle intensity per cell in human H4 cells after 8 hrs relative to control; assay type: functional; design: concentration or dose not given beside the values; method in brief: as §3
H4 [7] = assay: Increase in long-lived protein degradation in human H4 cells after 1 hr relative to control; assay type: functional; design: concentration or dose not given beside the values
H4 [8] = assay: Increase in long-lived protein degradation in human H4 cells after 2 hrs relative to control; assay type: functional; design: concentration or dose not given beside the values
H4 [9] = assay: Increase in long-lived protein degradation in human H4 cells after 4 hrs relative to control; assay type: functional; design: concentration or dose not given beside the values
H4 [10] = assay: Increase in long-lived protein degradation in human H4 cells after 24 hrs relative to control; assay type: functional; design: concentration or dose not given beside the values
H4 [11] = assay: Induction of light chain 3-GFP level in human H4 cells at 6.6 uM after 24 hrs by high throughput fluorescence microscopy relative to control; assay type: functional
Method in brief: (§4)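 H4 cells stably expressing LC3-GFP, grown in DMEM with 10% FBS, penicillin/streptomycin and 2 mM L-glutamine at 37°C, 5% CO2. Cells were seeded in 96-well plates and exposed to library compounds at 3–12 μM for 24 h, then fixed in 4% paraformaldehyde and stained with 3 μg/ml DAPI. LC3-GFP spot number, size and intensity were measured by high-throughput fluorescence microscopy and expressed relative to DMSO. Triplicates, mean ± SD.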

H4 [12] = assay: Induction of light chain 3-GFP level in human H4 cells at 4.4 uM after 24 hrs by high throughput fluorescence microscopy relative to control; assay type: functional; method in brief: as §4
H4 [13] = assay: Increase in light chain 3-GFP+ autophagosome vesicle area per cell in human H4 cells at 4.4 uM after 24 hrs by high throughput fluorescence microscopy relative to control; assay type: functional; method in brief: as §2
H4 [14] = assay: Increase in light chain 3-GFP+ autophagosome vesicle intensity per cell in human H4 cells at 4.4 uM after 24 hrs by high throughput fluorescence microscopy relative to control; assay type: functional; method in brief: as §1
H4 [15] = assay: Induction of autophagy in human H4 cells; assay type: functional, cell-based
H4 [16] = assay: Increase in light chain 3-GFP+ autophagosome vesicle number per cell in human H4 cells at 4.4 uM after 24 hrs by high throughput fluorescence microscopy relative to control; assay type: functional; method in brief: as §1
H4 [17] = assay: Increase in light chain 3-GFP+ autophagosome vesicle area per cell in human H4 cells at 3.3 uM after 24 hrs by high throughput fluorescence microscopy relative to control; assay type: functional
Method in brief: (§5)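 H4 cells stably expressing LC3-GFP, seeded in 96-well plates and exposed to compound for 24 h; fixed in 4% paraformaldehyde, nuclei stained with 3 μg/ml DAPI. Automated fluorescence microscopy scored number, size and intensity of LC3-GFP spots; values expressed relative to DMSO-treated wells, rapamycin positive control. Triplicate wells, mean ± SD; experiments repeated three times.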

H4 [18] = assay: Increase in light chain 3-GFP+ autophagosome vesicle number per cell in human H4 cells at 3.3 uM after 24 hrs by high throughput fluorescence microscopy relative to control; assay type: functional; method in brief: as §5
H4 [19] = assay: Increase in light chain 3-GFP+ autophagosome vesicle intensity per cell in human H4 cells at 3.3 uM after 24 hrs by high throughput fluorescence microscopy relative to control; assay type: functional; method in brief: as §5
H4 [20] = assay: Decrease in FYVE-RFP+ vesicle intensity per cell in human H4 cells after 2 hrs relative to control; assay type: functional; design: concentration or dose not given beside the values; method in brief: as §3
H4 [21] = assay: Decrease in FYVE-RFP+ vesicle intensity per cell in human H4 cells after 4 hrs relative to control; assay type: functional; design: concentration or dose not given beside the values; method in brief: as §3
H4 [22] = assay: Decrease in FYVE-RFP+ vesicle intensity per cell in human H4 cells after 8 hrs relative to control; assay type: functional; design: concentration or dose not given beside the values; method in brief: as §3
H4 [23] = assay: Induction of light chain 3-GFP level in human H4 cells at 3.3 uM after 24 hrs by high throughput fluorescence microscopy relative to control; assay type: functional
Method in brief: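 H4 cells stably expressing LC3-GFP, kept in DMEM/10% FBS at 37°C, 5% CO2, were seeded in 96-well plates and exposed to compound for 24 h. Cells were then fixed in 4% paraformaldehyde and stained with 3 μg/ml DAPI. Automated fluorescence microscopy scored the number, size and intensity of LC3-GFP spots. Values are percent of DMSO wells, in triplicate, mean ± SD. Rapamycin served as positive control.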

H4 [24] = assay: Increase in light chain 3-GFP+ autophagosome vesicle number per cell in human H4 cells at 7.2 uM after 24 hrs by high throughput fluorescence microscopy relative to control; assay type: functional; method in brief: as §1
H4 [25] = assay: Increase in light chain 3-GFP+ autophagosome vesicle area per cell in human H4 cells at 7.2 uM after 24 hrs by high throughput fluorescence microscopy relative to control; assay type: functional; method in brief: as §2
H4 [26] = assay: Increase in light chain 3-GFP+ autophagosome vesicle intensity per cell in human H4 cells at 7.2 uM after 24 hrs by high throughput fluorescence microscopy relative to control; assay type: functional; method in brief: as §1
H4 [27] = assay: Induction of light chain 3-GFP level in human H4 cells at 7.2 uM after 24 hrs by high throughput fluorescence microscopy relative to control; assay type: functional; method in brief: as §4

SMILES | Activity (H4 [4]) | Activity (H4 [5]) | Activity (H4 [6]) | Activity (H4 [7]) | Activity (H4 [8]) | Activity (H4 [9]) | Activity (H4 [10]) | further results
CCCNCC(O)COc1ccccc1C(=O)CCc1ccccc1 (stereo not given) [PROPAFENONE] | 114.69% | 78.75% | 62.87% | 114.56% | 113.22% | 99.78% | 102.73% | Activity (H4 [1]): 210.4%; Activity (H4 [2]): 271.21%; Activity (H4 [3]): 385.97%; Activity (H4 [11]): 99.88%
CC/C(=C(\c1ccccc1)c1ccc(OCCN(C)C)cc1)c1ccccc1 [TAMOXIFEN] | 77.66% | 71.55% | 85.37% | 70.67% | 101.24% | 105.85% | 114.97% | Activity (H4 [12]): 91.2%; Activity (H4 [13]): 376.53%; Activity (H4 [14]): 585.87%; Activity (H4 [15]): inactive; Activity (H4 [16]): 291.52%
COc1cc2c3cc1Oc1c(OC)c(OC)cc4c1[C@@H](Cc1ccc(OC(=O)c5ccc([N+](=O)[O-])cc5)c(c1)Oc1ccc(cc1)C[C@@H]3N(C)CC2)N(C)CC4 [E6 BERBAMINE] | – | – | – | 100.96% | 91.62% | 96.53% | 93.45% | Activity (H4 [17]): 693.82%; Activity (H4 [18]): 389.35%; Activity (H4 [19]): 2447.47%; Activity (H4 [20]): 59.73%; Activity (H4 [21]): 54.54%; Activity (H4 [22]): 58.69%; Activity (H4 [23]): 131.16%
COC(=O)c1c(C)[nH]c(C)c1C(=O)c1ccccc1Cc1ccccc1 | 99.43% | 78.17% | 87.62% | 101.34% | 111.04% | 97.03% | 90.97% | Activity (H4 [24]): 161.73%; Activity (H4 [25]): 18010%; Activity (H4 [26]): 200.83%; Activity (H4 [27]): 132.45%
